Source: PMC9942841 (Proceedings of the National Academy of Sciences of the …, 2023)
Peptide text beside a SMILES is read from it.

Assays:
[1] = system: mixed P. aeruginosa–S. aureus biofilms; experiment: Clearance of established biofilm; assay type: cell-based, Pseudomonas aeruginosa + Staphylococcus aureus; details: concentrations <32 μM in PBS, 24 h, 37°C; crystal violet, 595 nm
In short: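 Preformed mixed P. aeruginosa–S. aureus biofilms were treated with the test compound, with gentamicin as comparator. Residual biomass was stained with crystal violet, and the solubilised dye was read spectrophotometrically at 595 nm. Results are expressed as biofilm percentage. The assay was run in both 96-well round-bottom plates and round-bottom tubes.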

nude mice = experiment: In vivo safety assay; design: species or system mouse; details: 10 mg/kg or 20 mg/kg subcutaneously, 24 h after injection
In short: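 Twelve 6-week-old female athymic NU/NU nude mice were randomised into 3 groups of 4. Groups received 10 or 20 mg/kg test compound injected subcutaneously into the back skin. Serum was assayed for ALT, AST, urea, CREA and UA. Heart, liver, spleen, lung and kidney were examined histologically by H&E. Error bars are SD from 3 biological replicates.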

Compound	Effect on preestablished mixed biofilm [1]	Histological examination of heart, liver, spleen, kidneys, lungs (H&E) (nude mice)	Serum levels of ALT, AST, UA, urea and CREA (nude mice)
CNC(C)C1CCC(N)C(OC2C(N)CC(N)C(OC3OCC(C)(O)C(NC)C3O)C2O)O1 (stereo not drawn) [Gentamicin, gentamicin]	little impact		
NCCCC[C@H](NC(=O)[C@H](CCCCN)NC(=O)[C@H](Cc1c[nH]c2ccccc12)NC(=O)[C@H](CCCCN)NC(=O)[C@H](CCCCN)NC(=O)[C@H](Cc1c[nH]c2ccccc12)NC(=O)[C@@H](N)Cc1c[nH]c2ccccc12)C(=O)N[C@@H](Cc1c[nH]c2ccccc12)C(=O)N[C@@H](Cc1c[nH]c2ccccc12)C(N)=O [Peptide K6] (H-WWKKWKKWW-NH2)		no abnormalities	within normal range
